# Test results published in ChEMBL document CHEMBL3351346, “Design, synthesis, structure-function relationship, bioconversion, and pharmacokinetic evaluation of ertapenem prodrugs” (J Med Chem, 2014).
# Assays:
# [1] = Stability in pH 7.4 phosphate buffer assessed as compound remaining at 50 uM after 3 hrs by LC-MS/MS method; type: physicochemical; conditions: read-out: Stability
# [2] = Stability in pH 6.5 simulated gastrointestinal fluid assessed as compound remaining at 50 uM after 3 hrs by LC-MS/MS method; type: ADME; conditions: read-out: Stability
# In short: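 Compounds at 50 μM were incubated in fasted-state simulated intestinal fluid (FaSSIF, pH 6.5) for over 3 h. Percent remaining was determined by LC-MS/MS.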
# [3] = Stability in pH 2.0 simulated gastric fluid assessed as compound degradation to beta-lactam ring open products at 1 uM after 60 mins by LC-MS/MS method; type: ADME; conditions: read-out: Drug degradation
# In short: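 Incubation was in simulated gastric fluid (SGF, pH 2.0) for 60 min, with loss to the β-lactam ring-opened product measured by LC-MS/MS.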
# [4] = Stability in rat plasma assessed as compound remaining at 50 uM at 37 degC after 60 mins by LC-MS/MS method; type: ADME, cell-free; conditions: read-out: Stability
# In short: (§1)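 Prodrugs were incubated in rat or human plasma for 60 min. Disappearance of prodrug and concomitant appearance of ertapenem were followed by LC-MS/MS, and in selected cases monoesters from partial hydrolysis were also monitored. Ertapenem itself was incubated the same way as a control.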
# [5] = Stability in human plasma assessed as compound remaining at 50 uM at 37 degC after 60 mins by LC-MS/MS method; type: ADME, cell-free; conditions: read-out: Stability; in short: as §1
"remaining at 3 h, 50 µM [1] [%]","remaining at 3 h, 50 µM [2] [%]","degraded at 1 h, 1 µM [3] [%]","remaining at 1 h, 50 µM [4] [%]","remaining at 1 h, 50 µM [5] [%]",Compound
> 95,> 95,> 25,0,45,C[C@@H](O)[C@H]1C(=O)N2C(C(=O)OCOC(=O)C(C)(C)C)=C(S[C@@H]3CN[C@H](C(=O)Nc4cccc(C(=O)O)c4)C3)[C@H](C)[C@H]12
> 95,> 95,> 25,0,53,C[C@@H](O)[C@H]1C(=O)N2C(C(=O)O)=C(S[C@@H]3CN[C@H](C(=O)Nc4cccc(C(=O)OCOC(=O)C(C)(C)C)c4)C3)[C@H](C)[C@H]12
> 95,> 95,> 25,3,83,CCC(CC)C(=O)OCOC(=O)C1=C(S[C@@H]2CN[C@H](C(=O)Nc3cccc(C(=O)OCOC(=O)C(CC)CC)c3)C2)[C@H](C)[C@@H]2[C@@H]([C@@H](C)O)C(=O)N12
> 95,> 95,> 25,0,82,CCC(CC)C(=O)OCOC(=O)C1=C(S[C@@H]2CN[C@H](C(=O)Nc3cccc(C(=O)O)c3)C2)[C@H](C)[C@@H]2[C@@H]([C@@H](C)O)C(=O)N12
> 95,> 95,> 25,0,26,CC(C)C(=O)OCOC(=O)c1cccc(NC(=O)[C@@H]2C[C@H](SC3=C(C(=O)O)N4C(=O)[C@H]([C@@H](C)O)[C@H]4[C@H]3C)CN2)c1
> 95,> 95,> 25,10,60,C[C@@H](O)[C@H]1C(=O)N2C(C(=O)OCOC(=O)C3CCCCC3)=C(S[C@@H]3CN[C@H](C(=O)Nc4cccc(C(=O)OCOC(=O)C5CCCCC5)c4)C3)[C@H](C)[C@H]12
> 95,> 95,> 25,0,20,C[C@@H](O)[C@H]1C(=O)N2C(C(=O)OCOC(=O)C3CCCCC3)=C(S[C@@H]3CN[C@H](C(=O)Nc4cccc(C(=O)O)c4)C3)[C@H](C)[C@H]12
> 95,> 95,> 25,0,0,CC(=O)OCOC(=O)C1=C(S[C@@H]2CN[C@H](C(=O)Nc3cccc(C(=O)OCOC(C)=O)c3)C2)[C@H](C)[C@@H]2[C@@H]([C@@H](C)O)C(=O)N12
> 95,> 95,> 25,2,46,CC(OC(=O)C1=C(S[C@@H]2CN[C@H](C(=O)Nc3cccc(C(=O)OC(C)OC(=O)C(C)(C)C)c3)C2)[C@H](C)[C@@H]2[C@@H]([C@@H](C)O)C(=O)N12)OC(=O)C(C)(C)C (stereo not given in full)
> 95,> 95,> 25,8,67,C[C@@H](O)[C@H]1C(=O)N2C(C(=O)OCOC(=O)OC(C)(C)C)=C(S[C@@H]3CN[C@H](C(=O)Nc4cccc(C(=O)OCOC(=O)OC(C)(C)C)c4)C3)[C@H](C)[C@H]12
> 95,> 95,> 25,0,40,C[C@@H](O)[C@H]1C(=O)N2C(C(=O)OCOC(=O)OC(C)(C)C)=C(S[C@@H]3CN[C@H](C(=O)Nc4cccc(C(=O)O)c4)C3)[C@H](C)[C@H]12
> 95,> 95,> 25,3,28,CC(C)OC(=O)OCOC(=O)C1=C(S[C@@H]2CN[C@H](C(=O)Nc3cccc(C(=O)OCOC(=O)OC(C)C)c3)C2)[C@H](C)[C@@H]2[C@@H]([C@@H](C)O)C(=O)N12
> 95,> 95,> 25,0,62,CC(C)OC(=O)OCOC(=O)C1=C(S[C@@H]2CN[C@H](C(=O)Nc3cccc(C(=O)O)c3)C2)[C@H](C)[C@@H]2[C@@H]([C@@H](C)O)C(=O)N12
> 95,> 95,> 25,10,96,C[C@@H](O)[C@H]1C(=O)N2C(C(=O)OCOC(=O)OC3CCCCC3)=C(S[C@@H]3CN[C@H](C(=O)Nc4cccc(C(=O)OCOC(=O)OC5CCCCC5)c4)C3)[C@H](C)[C@H]12
> 95,> 95,> 25,0,46,C[C@@H](O)[C@H]1C(=O)N2C(C(=O)OCOC(=O)OC3CCCCC3)=C(S[C@@H]3CN[C@H](C(=O)Nc4cccc(C(=O)O)c4)C3)[C@H](C)[C@H]12
> 95,> 95,> 25,0,1,CCOC(=O)OCOC(=O)C1=C(S[C@@H]2CN[C@H](C(=O)Nc3cccc(C(=O)OCOC(=O)OCC)c3)C2)[C@H](C)[C@@H]2[C@@H]([C@@H](C)O)C(=O)N12
> 95,> 95,> 25,0,10,CCOC(=O)OCOC(=O)C1=C(S[C@@H]2CN[C@H](C(=O)Nc3cccc(C(=O)O)c3)C2)[C@H](C)[C@@H]2[C@@H]([C@@H](C)O)C(=O)N12
> 95,> 95,> 25,0,0,COC(=O)OCOC(=O)C1=C(S[C@@H]2CN[C@H](C(=O)Nc3cccc(C(=O)OCOC(=O)OC)c3)C2)[C@H](C)[C@@H]2[C@@H]([C@@H](C)O)C(=O)N12
> 95,> 95,> 25,0,33,COC(=O)OCOC(=O)C1=C(S[C@@H]2CN[C@H](C(=O)Nc3cccc(C(=O)O)c3)C2)[C@H](C)[C@@H]2[C@@H]([C@@H](C)O)C(=O)N12
> 95,> 95,> 25,0,12,Cc1oc(=O)oc1COC(=O)c1cccc(NC(=O)[C@@H]2C[C@H](SC3=C(C(=O)O)N4C(=O)[C@H]([C@@H](C)O)[C@H]4[C@H]3C)CN2)c1
> 95,> 95,> 25,,,CCOC(=O)C1=C(S[C@@H]2CN[C@H](C(=O)Nc3cccc(C(=O)O)c3)C2)[C@H](C)[C@@H]2[C@@H]([C@@H](C)O)C(=O)N12
> 95,> 95,> 25,,,CCOC(=O)c1cccc(NC(=O)[C@@H]2C[C@H](SC3=C(C(=O)O)N4C(=O)[C@H]([C@@H](C)O)[C@H]4[C@H]3C)CN2)c1
> 95,> 95,> 25,,,CC(C)OC(=O)C1=C(S[C@@H]2CN[C@H](C(=O)Nc3cccc(C(=O)O)c3)C2)[C@H](C)[C@@H]2[C@@H]([C@@H](C)O)C(=O)N12
> 95,> 95,> 25,,,CC(C)OC(=O)c1cccc(NC(=O)[C@@H]2C[C@H](SC3=C(C(=O)O)N4C(=O)[C@H]([C@@H](C)O)[C@H]4[C@H]3C)CN2)c1
> 95,> 95,> 25,89,89,CCCCCCCCCCCCCCCCOC(=O)C1=C(S[C@@H]2CN[C@H](C(=O)Nc3cccc(C(=O)OCCCCCCCCCCCCCCCC)c3)C2)[C@H](C)[C@@H]2[C@@H]([C@@H](C)O)C(=O)N12
> 95,> 95,> 25,7,80,C[C@@H](O)[C@H]1C(=O)N2C(C(=O)OCC(F)(F)F)=C(S[C@@H]3CN[C@H](C(=O)Nc4cccc(C(=O)O)c4)C3)[C@H](C)[C@H]12
> 95,> 95,> 25,,,C[C@@H](O)[C@H]1C(=O)N2C(C(=O)O)=C(S[C@@H]3CN[C@H](C(=O)Nc4cccc(C(=O)OCC(F)(F)F)c4)C3)[C@H](C)[C@H]12
> 95,> 95,> 25,0,19,CCOC(=O)C1=C(S[C@H]2C[C@@H](C(=O)Nc3cccc(C(=O)OCC)c3)N(Cc3oc(=O)oc3C)C2)[C@H](C)[C@@H]2[C@@H]([C@@H](C)O)C(=O)N12
> 95,> 95,> 25,0,4,C[C@@H](O)[C@H]1C(=O)N2C3=C(S[C@@H]4CN[C@@H](C4)C(=O)Nc4cccc(c4)C(=O)OCCCCOC3=O)[C@H](C)[C@H]12
